Data from article PMC2898448 (The Journal of Biological Chemistry, 2010).
“Also recorded” adds a separate entry of the source. Each block holds one molecule with its values, some of them ahead of it. No end group written: not given here. *: point of attachment. pNA = O=[N+]([O-])c1ccc(N*)cc1; Cbz = O=C(OCc1ccccc1)*

Tests used:
[1] = system: DPP4; conditions: ref [64]; cited from earlier work
[2] = system: PEP; conditions: ref [9]; cited from earlier work
[3] = system: apPEP (WT and D622N crystals); test: Crystal soaking with zPP; assay type: binding, Aeromonus punctata
Procedure, shortened: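 Native full-length WT or D622N apPEP (E. coli-expressed, Ni-affinity purified, thrombin-cleaved, SEC) crystallized at 14 °C with 20 mM MES pH 6.5 and PEG. Crystals were cryoequilibrated 1–2 days at 4 °C, soaked overnight at 4 °C, then glutaraldehyde vapour cross-linked for 4 h at 4 °C. Data were collected at 100 K; structures solved by molecular replacement, with inhibitor placed from difference maps.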

[4] = system: apPEP (WT Aeromonus punctata PEP); test: apPEP enzyme kinetics with chromogenic/fluorescent substrate Z-Gly-Pro-pNA; assay type: biochemical
Procedure, shortened: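 Free pNA was read […] to give initial velocities. Km came from a Lineweaver-Burk plot over 31–500 μM substrate. kcat/Km was taken as Vo/SoEo at two or more substrate concentrations.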

[5] = cited from earlier work; for side effects (in words): ref [18], [19]; for duration of action (in words): reference not given

Molecule: IP10: DPP4 substrate
- cleavage efficiency by DPP4 relative to GLP1 (in words) [1]: even higher efficiency than GLP1

Molecule: bradykinin: cleaved by PEP (RPPGFSPFR; Bradykinin; UniProt P01042 381-389, looked up)
- cleavage by PEP (in words) [2]: Cleavage

Molecule: benzyloxy-carbonyl-prolyl-prolinal [zPP]
- contact with catalytic Ser538 (in words) ([3]; D622N-zPP structure): makes van der Waals contact with the aldehyde group of the inhibitor
- conformational change induced by inhibitor (in words) ([3]; preformed native crystals soaked with 10 mM zPP overnight at 4 °C): inducing a conformational change from opened (red) to closed (blue) states; also recorded: induces large scale interdomain closure

- kcat ([4]; 20 mM Tris-HCl (pH 8), 100 mM NaCl, 34 °C): 505 s⁻¹
- kcat/Km ([4]; from initial rates, kcat/Km = Vo/SoEo, substrate 16–62 μM, pH 8, 34 °C): 623000 M⁻¹ s⁻¹
Molecule: Cbz-Gly-Pro-pNA

Molecule: gastrin-releasing peptide 3–27: DPP4 substrate (LPAGGGTVLTKMYPRGNHWAVGHLM; ends and bridges not checked; UniProt P07492 26-50, looked up, fragment)
- cleavage efficiency by DPP4 relative to GLP1 (in words) [1]: even higher efficiency than GLP1

Molecule: N[C@@H](CC(=O)N1CCn2c(nnc2C(F)(F)F)C1)Cc1cc(F)c(F)cc1F [Januvia]
- side effects (in words) [5]: no significant negative side effects
- duration of action (in words) [5]: act transiently

Molecule: neuropeptide Y: involved in neurogenic inflammation and blood pressure regulation
- cleavage efficiency by DPP4 relative to GLP1 (in words) [1]: even higher efficiency than GLP1

Molecule: angiotensin I-II
- cleavage by PEP (in words) [2]: Cleavage

Molecule: N#C[C@@H]1CCCN1C(=O)CNC12CC3CC(CC(O)(C3)C1)C2 [Galvus]
- side effects (in words) [5]: no significant negative side effects
- duration of action (in words) [5]: act transiently

Molecule: stromal cell-derived factor 1α
- cleavage efficiency by DPP4 relative to GLP1 (in words) [1]: even higher efficiency than GLP1

B1: Mig: DPP4 substrate (protein, UniProt Q07325 23-125, looked up)
C-X-C motif chemokine 9: TPVVRKGRCSCISTNQGTIHLQSLKDLKQFAPSPSCEKIEIIATLKNGVQTCLNPDSADVKELIKKWEKQVSQKKKQKNGKKHQKKKVLKVRKSQRSRQKKTT
- cleavage efficiency by DPP4 relative to GLP1 (in words) [1]: even higher efficiency than GLP1

B2: interferon-inducible T cell α: DPP4 substrate (protein, UniProt O14625 22-94, looked up)
C-X-C motif chemokine 11: FPMFKRGRCLCIGPGVKAVKVADIEKASIMYPSNNCDKIEVIITLKENKGQRCLNPKSKQARLIIKKVERKNF
- cleavage efficiency by DPP4 relative to GLP1 (in words) [1]: even higher efficiency than GLP1

B3: monocyte-derived chemokine: DPP4 substrate (protein, UniProt O00626 25-93, looked up)
C-C motif chemokine 22: GPYGANMEDSVCCRDYVRYRLPLRVVKHFYWTSDSCPRPGVVLLTFRDKEICADPRVPWVKMILNKLSQ
- cleavage efficiency by DPP4 relative to GLP1 (in words) [1]: even higher efficiency than GLP1
